From ChEMBL document CHEMBL5260840 (J Med Chem, 2019)
The source made the active and inactive calls. No cut-off for these calls is given here.

Legend:
[1] = molecular target: Bromodomain-containing protein 4 (Homo sapiens) (UniProt O60885)
[2] = molecular target: T1, von Hippel-Lindau disease tumor suppressor/Bromodomain-containing protein 7 (Homo sapiens) (UniProt Q9NPI1+P40337); experiment: PROTAC activity at VHL/BRD7 in human Ri-1 cells assessed as remaining BRD7 protein level at 1 uM incubated for 8 hrs by Western blot analysis relative to control; format: cell-based
T1 sequence (P40337 whole entry, looked up): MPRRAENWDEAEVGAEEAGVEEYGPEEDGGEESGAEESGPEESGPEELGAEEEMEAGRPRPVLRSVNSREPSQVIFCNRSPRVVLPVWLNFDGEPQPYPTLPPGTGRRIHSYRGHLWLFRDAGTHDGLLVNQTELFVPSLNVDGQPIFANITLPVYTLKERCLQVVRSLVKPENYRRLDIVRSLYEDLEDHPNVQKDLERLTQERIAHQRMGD
T1 sequence (Q9NPI1 whole entry, looked up): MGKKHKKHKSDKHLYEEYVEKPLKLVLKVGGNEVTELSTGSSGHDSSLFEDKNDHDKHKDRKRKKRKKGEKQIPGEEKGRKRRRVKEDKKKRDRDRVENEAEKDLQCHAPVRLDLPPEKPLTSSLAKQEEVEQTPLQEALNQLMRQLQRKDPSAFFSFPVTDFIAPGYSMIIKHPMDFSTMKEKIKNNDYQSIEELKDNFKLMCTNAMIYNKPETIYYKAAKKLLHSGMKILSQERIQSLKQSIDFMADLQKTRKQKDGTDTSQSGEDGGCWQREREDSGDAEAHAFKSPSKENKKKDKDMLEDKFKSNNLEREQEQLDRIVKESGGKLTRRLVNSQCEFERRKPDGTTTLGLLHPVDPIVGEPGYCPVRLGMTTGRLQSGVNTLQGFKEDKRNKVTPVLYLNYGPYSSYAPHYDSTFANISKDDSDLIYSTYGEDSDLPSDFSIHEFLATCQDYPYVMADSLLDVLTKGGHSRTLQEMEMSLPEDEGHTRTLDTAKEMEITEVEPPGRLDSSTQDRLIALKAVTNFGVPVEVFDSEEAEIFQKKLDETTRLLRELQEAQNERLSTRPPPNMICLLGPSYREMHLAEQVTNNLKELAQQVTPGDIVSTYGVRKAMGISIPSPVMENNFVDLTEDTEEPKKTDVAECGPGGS

[3] = molecular target: T2, von Hippel-Lindau disease tumor suppressor/Bromodomain-containing protein 9 (Homo sapiens) (UniProt Q9H8M2+P40337); experiment: PROTAC activity at VHL/BRD9 in human HeLa cells assessed as remaining BRD9 protein level at 1 uM incubated for 16 hrs by Western blot analysis relative to control; format: cell-based
T2 sequence (P40337 whole entry, looked up): as the sequence (P40337 whole entry, looked up) above
T2 sequence (Q9H8M2 whole entry, looked up): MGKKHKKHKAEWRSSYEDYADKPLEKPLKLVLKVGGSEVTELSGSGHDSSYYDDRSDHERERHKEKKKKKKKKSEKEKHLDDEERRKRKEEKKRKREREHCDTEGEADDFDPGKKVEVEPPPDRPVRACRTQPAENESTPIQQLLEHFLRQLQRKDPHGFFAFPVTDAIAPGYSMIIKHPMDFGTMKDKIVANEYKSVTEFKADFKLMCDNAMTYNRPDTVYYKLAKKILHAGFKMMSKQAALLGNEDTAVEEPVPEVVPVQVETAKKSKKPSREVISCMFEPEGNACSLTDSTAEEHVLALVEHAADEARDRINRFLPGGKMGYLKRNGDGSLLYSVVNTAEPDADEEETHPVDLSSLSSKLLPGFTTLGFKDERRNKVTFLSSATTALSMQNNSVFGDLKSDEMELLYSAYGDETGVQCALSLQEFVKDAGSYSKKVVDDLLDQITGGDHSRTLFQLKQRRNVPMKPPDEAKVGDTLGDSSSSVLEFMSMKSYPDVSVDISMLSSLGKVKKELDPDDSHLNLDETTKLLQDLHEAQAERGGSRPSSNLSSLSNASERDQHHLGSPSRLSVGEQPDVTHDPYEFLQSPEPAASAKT
How it was run: (§1)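 HeLa cells treated with compound for the stated time before harvest; BRD9, BRD7 and β-actin detected by Western blot with β-actin loading control; band intensities quantified.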

[4] = molecular target: T3, Von Hippel-Lindau disease tumor suppressor/Elongin B/Elongin C (Homo sapiens) (UniProt P40337+Q15370+Q15369); experiment: Co-operative binding affinity to 6His-tagged human VHL/ElonginC/ElonginB expressed in Escherichia coli BL21 (DE3) cells assessed as maximal intensity in the presence of BRD9-BD as complex with compound incubated for 1 hrs by AlphaLISA proximity assay
T3 sequence (P40337 whole entry, looked up): as the sequence (P40337 whole entry, looked up) above
T3 sequence (Q15369 whole entry, looked up): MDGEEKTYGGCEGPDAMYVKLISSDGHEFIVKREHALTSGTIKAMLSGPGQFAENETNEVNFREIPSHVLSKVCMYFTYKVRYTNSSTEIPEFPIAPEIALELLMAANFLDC
T3 sequence (Q15370 whole entry, looked up): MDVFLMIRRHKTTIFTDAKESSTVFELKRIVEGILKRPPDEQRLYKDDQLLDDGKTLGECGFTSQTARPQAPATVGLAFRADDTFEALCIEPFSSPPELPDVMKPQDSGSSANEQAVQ

[5] = molecular target: T2, von Hippel-Lindau disease tumor suppressor/Bromodomain-containing protein 9 (Homo sapiens); experiment: PROTAC activity at VHL/BRD9 in human HeLa cells assessed as protein degradation at 1 uM incubated for 4 hrs by Western blot analysis relative to control; format: cell-based
How it was run: as §1

[6] = molecular target: T2, von Hippel-Lindau disease tumor suppressor/Bromodomain-containing protein 9 (Homo sapiens); experiment: PROTAC activity at VHL/BRD9 in human HeLa cells assessed as BRD9 protein degradation at 1 uM incubated for 8 hrs by Western blot analysis; format: cell-based
How it was run: as §1

[7] = molecular target: T2, von Hippel-Lindau disease tumor suppressor/Bromodomain-containing protein 9 (Homo sapiens); experiment: PROTAC activity at VHL/BRD9 in human HeLa cells assessed as BRD9 protein degradation at 1 uM incubated for 4 hrs by Western blot analysis relative to control; format: cell-based
How it was run: as §1

[8] = molecular target: T3, Von Hippel-Lindau disease tumor suppressor/Elongin B/Elongin C (Homo sapiens); experiment: Co-operative binding affinity to 6His-tagged human VHL/ElonginC/ElonginB expressed in Escherichia coli BL21 (DE3) cells assessed as total gibb's free energy change in the presence of BRD9-BD as complex with compound by ITC analysis
[9] = molecular target: T1, von Hippel-Lindau disease tumor suppressor/Bromodomain-containing protein 7 (Homo sapiens); experiment: PROTAC activity at VHL/BRD7 in human HeLa cells assessed as remaining BRD7 protein level at 1 uM incubated for 4 hrs by Western blot analysis relative to control; format: cell-based
[10] = molecular target: T2, von Hippel-Lindau disease tumor suppressor/Bromodomain-containing protein 9 (Homo sapiens); experiment: PROTAC activity at VHL/BRD9 in human HeLa cells assessed as apparent half-life of BRD9 at 1 uM; format: cell-based
[11] = molecular target: T1, von Hippel-Lindau disease tumor suppressor/Bromodomain-containing protein 7 (Homo sapiens); experiment: PROTAC activity at VHL/BRD7 in human Ri-1 cells assessed as remaining BRD7 protein level at 1 uM incubated for 2 hrs by Western blot analysis relative to control; format: cell-based
[12] = molecular target: T2, von Hippel-Lindau disease tumor suppressor/Bromodomain-containing protein 9 (Homo sapiens); experiment: PROTAC activity at VHL/BRD9 in human Ri-1 cells assessed as remaining BRD9 protein level at 1 uM incubated for 8 hrs by Western blot analysis relative to control; format: cell-based
How it was run: (§2)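 Ri-1 cells exposed to compound for the stated time before harvest; BRD9, BRD7 and β-actin measured by Western blot, band intensities quantified and set against DMSO-treated control.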

[13] = molecular target: T1, von Hippel-Lindau disease tumor suppressor/Bromodomain-containing protein 7 (Homo sapiens); experiment: PROTAC activity at VHL/BRD7 in human HeLa cells assessed as remaining BRD7 protein level at 1 uM incubated for 16 hrs by Western blot analysis relative to control; format: cell-based
[14] = molecular target: T2, von Hippel-Lindau disease tumor suppressor/Bromodomain-containing protein 9 (Homo sapiens); experiment: PROTAC activity at VHL/BRD9 in human Ri-1 cells assessed as remaining BRD9 protein level at 1 uM incubated for 2 hrs by Western blot analysis relative to control; format: cell-based
How it was run: as §2

[15] = molecular target: T2, von Hippel-Lindau disease tumor suppressor/Bromodomain-containing protein 9 (Homo sapiens); experiment: PROTAC activity at VHL/BRD9 in human HeLa cells assessed as maximal protein degradation at 10 uM incubated for 4 hrs by Western blot analysis relative to control; format: cell-based
How it was run: as §1

Activity [2] | Activity [3] | Activity [4] | Activity [5] | Activity [6] | Activity [7] | deltaG [8] | Activity [9] | T1/2 [10] | Activity [11] | Activity [12] | Activity [13] | Activity [14] | Emax [15] | Compound | deltaG [1]
– | – | – | – | – | – | – | – | – | – | – | – | – | – | Cc1ncsc1-c1ccc(CNC(=O)[C@@H]2C[C@@H](O)CN2C(=O)[C@@H](NC(=O)COCCOCCOCCNC(=O)C[C@@H]2N=C(c3ccc(Cl)cc3)c3c(sc(C)c3C)-n3c(C)nnc32)C(C)(C)C)cc1 | -22.2 kcal/mol
145% | 36% | 1.56 10^6No_unit | 60% | Active | > 50% | -20.7 kcal/mol | 7% | 3.47 h | 127% | 100% | 90% | 68% | 80% | COc1cc(-c2cn(C)c(=O)c3cnccc23)cc(OC)c1CN1CCN(CCOCCOCCOc2cc(-c3scnc3C)ccc2CNC(=O)[C@@H]2C[C@@H](O)CN2C(=O)[C@@H](NC(=O)C2(F)CC2)C(C)(C)C)CC1 | –
